1 compound from ChEMBL document CHEMBL1152736, “Synthesis and biological testing of thioalkane- and thioarene-spaced bis-beta-D-glucopyranosides” (Bioorg Med Chem, 2009) can be followed below.

Active and inactive are the calls of the source. No cut-off for these calls is given here.

Common to all, as to format: functional, cell-based
Assay [1] deals with U-937. Put plainly: Stimulation of growth of human U937 cells at 25 to 50 uM after 24 hrs.
Assay [2] relates to MOLT-3. Put plainly: Stimulation of growth of human MOLT3 cells at 25 to 50 uM after 24 hrs.
Assay [3] concerns U-937. The assay can be described thus: Reduction in viability of human U937 at 75 uM after 24 hrs by MTS assay. In short, it runs like this: (§1)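 MTS colorimetric assay: 2 × 10⁴ cells in 100 µL RPMI-1640 with 5% FBS, 2 mM L-glutamine and penicillin–streptomycin, with compound or DMSO vehicle for 24 h. MTS reagent then added for 4 h and absorbance read at 490 nm. Mean and SD of three determinations. Comparison with vehicle by Student's t-test.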
In general terms: Tetrazolium assays rely on reduction of a dye to a coloured formazan, in cell work by metabolically active cells.

Assay [4] deals with MOLT-3. Put plainly: Reduction in viability of human MOLT3 cells at 75 uM after 24 hrs by MTS assay. The essentials:
as §1

Assay [5] relates to MOLT-3. Put plainly: Induction of apoptosis in human MOLT3 cells at 10 uM after 24 hrs by fluorescence microscopy. In short, it runs like this: (§2)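 Cells exposed 24 h to DMSO vehicle or test agent at 10–75 µM. Stained with acridine orange; apoptosis scored morphologically by fluorescence microscopy, over 600 cells analyzed. % apoptosis = apoptotic cells / total cells counted × 100. Mean and SD of three determinations. Comparison with vehicle by Student's t-test (MOLT3) or Tukey HSD (U937).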

Assay [6] deals with U-937. The assay can be described thus: Induction of apoptosis in human U937 cells at 10 uM after 24 hrs by fluorescence microscopy. The essentials: as §2
Assay [7] deals with U-937. The assay can be described thus: Induction of apoptosis in human U937 cells after 24 hrs by fluorescence microscopy. In short, it runs like this:
as §2

Assay [8] deals with MOLT-3. The assay can be described thus: Induction of apoptosis in human MOLT3 cells after 24 hrs by fluorescence microscopy. In short, it runs like this:
as §2

On to `C=C(CO[C@@H]1O[C@H](COC(C)=O)[C@@H](OC(C)=O)[C@H](OC(C)=O)[C@H]1OC(C)=O)[S+]([O-])c1cccc([S+]([O-])C(=C)CO[C@@H]2O[C@H](COC(C)=O)[C@@H](OC(C)=O)[C@H](OC(C)=O)[C@H]2OC(C)=O)c1` (stereo partly drawn), for which the outcome in assay [1], in assay [2], in assay [3] and in assay [4] was Active. For the same compound, the result in assay [5] and in assay [6] was inactive. The Activity entry in assay [7] and in assay [8] was “Dose-dependent effect” throughout.
